Test results as given in ChEMBL document CHEMBL4251733, “Manumycin A Is a Potent Inhibitor of Mammalian Thioredoxin Reductase-1 (TrxR-1)” (ACS Med Chem Lett, 2018).
Calls of active or inactive are those of the source. The calls are words filed in the database; no cut-off is given here.

Columns and labels:
[1] = Drug metabolism assessed as selenocysteine reactivity at 20 uM incubated for 1 hr measured every 5 mins for 1 hr by sel-green probe based fluorescence assay; format: physicochemical
Outline: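 Reduced L-selenocysteine (20 μM) reacted with Sel-green probe (20 μM) with test compound at 20 μM; DMSO-only control.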

[2] = target: T1, Thioredoxin reductase 1, cytoplasmic (Rattus norvegicus) (UniProt O89049); experiment: Irreversible inhibition of NADPH-reduced recombinant rat TrxR1 expressed in Escherichia coli harboring gor mutant assessed as suppression of DTNB reduction at 2 uM pretreated for 1 hr followed by NADPH addition for 30 mins and subsequent DTNB addition measured every 5 mins for 1 hr
T1 sequence (whole entry): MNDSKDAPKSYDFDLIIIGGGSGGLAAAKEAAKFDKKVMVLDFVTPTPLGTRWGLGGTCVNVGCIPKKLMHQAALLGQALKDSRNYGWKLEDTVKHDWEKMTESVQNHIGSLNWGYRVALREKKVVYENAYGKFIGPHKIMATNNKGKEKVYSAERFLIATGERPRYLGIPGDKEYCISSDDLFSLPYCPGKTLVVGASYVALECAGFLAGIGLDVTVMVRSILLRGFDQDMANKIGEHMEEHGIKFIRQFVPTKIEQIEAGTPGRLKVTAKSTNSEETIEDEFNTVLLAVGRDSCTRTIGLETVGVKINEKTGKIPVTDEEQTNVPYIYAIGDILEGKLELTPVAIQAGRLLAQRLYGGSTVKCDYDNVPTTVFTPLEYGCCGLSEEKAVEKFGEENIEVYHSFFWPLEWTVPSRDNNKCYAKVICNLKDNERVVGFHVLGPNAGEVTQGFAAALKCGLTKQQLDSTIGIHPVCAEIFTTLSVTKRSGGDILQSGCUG

[3] = target: T1, Thioredoxin reductase 1, cytoplasmic (Rattus norvegicus); experiment: (§1) Inhibition of NADPH-reduced recombinant rat TrxR1 expressed in Escherichia coli harboring gor mutant assessed as suppression of insulin reduction using Trx as substrate pretreated for 30 mins followed by Trx addition for 30 mins and subsequent eosin-labelled bovine insulin addition measured every 5 mins for 1 hr by fluorescence assay
[4] = target: T2, Thioredoxin reductase 1, cytoplasmic (Rattus norvegicus, UniProt O89049); experiment: as §1
[5] = target: T1, Thioredoxin reductase 1, cytoplasmic (Rattus norvegicus); experiment: Inhibition of NADPH-reduced recombinant rat TrxR1 expressed in Escherichia coli harboring gor mutant assessed as suppression of DTNB reduction at 5 uM pretreated for 1 hr followed by DTNB addition measured every 5 mins for 1 hr
Outline: (§2)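 Rat recombinant TrxR-1 (5.6 nM), prereduced, with DTNB (2 mM) and compound 0–5000 nM. Compound was either preincubated 1 h with enzyme before substrate or added at the same time as DTNB. Read-out was initial rates of DTNB reduction relative to no-compound control, giving IC50 (± error).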

[6] = target: T1, Thioredoxin reductase 1, cytoplasmic (Rattus norvegicus); experiment: Time-dependent inhibition of NADPH-reduced recombinant rat TrxR1 expressed in Escherichia coli harboring gor mutant assessed as suppression of DTNB reduction at 1 uM measured every 5 mins for 1 hr
[7] = target: T1, Thioredoxin reductase 1, cytoplasmic (Rattus norvegicus); experiment: Inhibition of NADPH-reduced recombinant rat TrxR1 expressed in Escherichia coli harboring gor mutant assessed as suppression of DTNB reduction at 5 uM incubated for 1 hr in presence of DTNB measured every 5 mins for 1 hr; outline: as §2
[8] = target: T1, Thioredoxin reductase 1, cytoplasmic (Rattus norvegicus); experiment: Inhibition of oxidized recombinant rat TrxR1 expressed in Escherichia coli harboring gor mutant assessed as suppression of DTNB reduction at 2 uM pretreated for 30 mins followed by NADPH addition for 30 mins and subsequent DTNB addition measured every 5 mins for 1 hr
[9] = target: T2, Thioredoxin reductase 1, cytoplasmic; experiment: Inhibition of NADPH-reduced recombinant rat TrxR1 expressed in Escherichia coli harboring gor mutant assessed as suppression of DTNB reduction pretreated for 1 hr followed by DTNB addition measured every 5 mins for 1 hr; outline: as §2
[10] = target: T1, Thioredoxin reductase 1, cytoplasmic (Rattus norvegicus); experiment: Induction of recombinant rat TrxR1 NADPH oxidase activity expressed in Escherichia coli harboring gor mutant assessed as superoxide generation by measuring cytochrome C reduction at 62.5 uM measured in presence of SOD
Outline: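 TrxR-1 (100 nM) incubated with compound (62.5 μM), with and without SOD (6 units/well); reduction of cytochrome C (100 μM) followed over time; DMSO-only control.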

[11] = target: T2, Thioredoxin reductase 1, cytoplasmic; experiment: Inhibition of NADPH-reduced recombinant rat TrxR1 expressed in Escherichia coli harboring gor mutant assessed as suppression of DTNB reduction incubated for 1 hr in presence of DTNB measured every 5 mins for 1 hr; outline: as §2

Row | SMILES | Drug metabolism [1] | inhibition [2] | inhibition [3] | IC50 [4] [nM] | inhibition [5] | TDI [6] | inhibition [7] | inhibition [8] | IC50 [9] [nM] | Activity [10] | IC50 [11] [nM]
1 | CCCCC(C)/C=C(C)/C=C(\C)C(=O)Nc1cc(/C=C/C=C/C=C/C(=O)NC2=C(O)CCC2=O)c(O)cc1O (configuration not stated) | Metabolite_Notdetected | – | – | – | – | – | – | – | – | – | –
2 | CCCC[C@@H](C)/C=C(C)/C=C(\C)C(=O)NC1=C[C@@](O)(/C=C/C=C/C=C/C(=O)NC2=C(O)CCC2=O)[C@@H]2O[C@@H]2C1=O [MANUMYCIN A] | Metabolite_Detected | Active | Dose-dependent effect | 572 | Active | Active | Active | inactive | 272 | inactive | 1590
